Test results: ChEMBL document CHEMBL2176870 (J Med Chem, 2012)
≈ marks a conversion by molar mass, not a printed value.

Assays:
Staphylococcus aureus = assay: Antibacterial activity against Staphylococcus aureus CIP54.146 after 18 hrs by broth microdilution method; format: functional; conditions: CIP54.146, 18 h
Outline: (§1)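 CLSI broth microdilution with serial 2-fold dilutions from 0.06 to 64 μg/mL. Cation-adjusted Mueller–Hinton broth, inoculum 5 × 10^5 CFU/mL, incubated at 35 °C for 18 h. MIC taken as the lowest concentration with no visible growth.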

Streptococcus pneumoniae = assay: Antibacterial activity against Streptococcus pneumoniae D39 after 18 hrs by broth microdilution method; format: functional; conditions: D39, 18 h
Outline: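 CLSI broth microdilution with 2-fold dilutions from 0.06 to 64 μg/mL. Cation-adjusted Mueller–Hinton broth with 2.5% lysed horse blood, inoculum 5 × 10^5 CFU/mL, grown at 35 °C for 18 h in 5% CO2. MIC is the lowest concentration showing no visible growth.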

Enterococcus faecalis = assay: Antibacterial activity against Enterococcus faecalis ATCC 29212 after 18 hrs by broth microdilution method; format: functional; conditions: ATCC 29212, 18 h; outline: as §1
Escherichia coli = assay: Antibacterial activity against Escherichia coli C7 after 18 hrs by broth microdilution method; format: functional; conditions: C7, 18 h
[1] = biological target: T1, Enoyl-[acyl-carrier-protein] reductase [NADH] FabI (Escherichia coli K-12, UniProt P0AEK4); assay: Inhibition of Escherichia coli FabI using crotonoyl-CoA as substrate preincubated for 90 mins
T1 sequence (P0AEK4 whole entry): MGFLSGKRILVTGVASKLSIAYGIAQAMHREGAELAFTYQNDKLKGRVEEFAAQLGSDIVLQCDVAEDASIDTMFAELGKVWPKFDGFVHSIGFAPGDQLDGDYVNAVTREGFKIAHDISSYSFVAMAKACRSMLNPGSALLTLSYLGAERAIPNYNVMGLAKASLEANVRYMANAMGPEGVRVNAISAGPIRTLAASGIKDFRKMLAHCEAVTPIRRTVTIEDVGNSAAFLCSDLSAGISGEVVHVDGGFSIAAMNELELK
Outline: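 Recombinant C-terminal 6-His-tagged E. coli FabI (40 nM) in 50 mM Hepes pH 7.5, 100 μM DTT, 0.006% Triton X-100. Enzyme preincubated with 20 μM NADH, 10 μM NAD+ and inhibitor in DMSO for 90 min at room temperature. Reaction started with 50 μM crotonoyl-CoA. 6–10 concentrations; IC50 by Langmuir fit.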

[2] = biological target: T2, Enoyl-[acyl-carrier-protein] reductase [NADPH] FabI (Staphylococcus aureus, UniProt Q6GI75); assay: Inhibition of Staphylococcus aureus recombinant FabI using trans-2-octenoyl N-acetylcysteamine thioester as substrate preincubated for 60 mins
T2 sequence (Q6GI75 whole entry): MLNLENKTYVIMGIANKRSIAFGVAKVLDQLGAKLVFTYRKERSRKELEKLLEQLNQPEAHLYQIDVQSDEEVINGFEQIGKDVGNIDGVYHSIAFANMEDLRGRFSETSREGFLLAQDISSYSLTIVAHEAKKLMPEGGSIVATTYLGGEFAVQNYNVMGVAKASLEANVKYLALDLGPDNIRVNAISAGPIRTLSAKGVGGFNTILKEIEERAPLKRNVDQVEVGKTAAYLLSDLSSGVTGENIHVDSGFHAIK
Outline: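 Recombinant S. aureus FabI (2 nM) in 50 mM ADA pH 6.5, 1 mM DTT, 0.006% Triton X-100, 50 mM NaCl. Preincubated 60 min at room temperature with 40 μM NADPH, 10 μM NADP+ and inhibitor in DMSO. Reaction started with 100 μM t-o-NAC. Inhibition versus untreated samples; IC50 by Langmuir fit.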

[3] = Cytotoxicity against human HepG2 cells; format: cell-based; conditions: read-out: ED50 (the source's name)

Structure (SMILES)	MIC (Staphylococcus aureus)	MIC (Streptococcus pneumoniae)	MIC (Enterococcus faecalis)	MIC (Escherichia coli)	IC50 [1]	IC50 [2]	CC50 [3]
OCc1ccc(Oc2cccc(F)n2)c(O)c1	4 µg/mL (≈ 17 µM)	> 32 µg/mL	> 32 µg/mL	> 32 µg/mL	29000 nM		
CCc1cc(O)c(Oc2ccc(C(=O)NC)cc2F)cc1F	1 µg/mL (≈ 3.25 µM)	> 32 µg/mL	> 32 µg/mL	8 µg/mL (≈ 26 µM)		82 nM	> 32 µg/mL
CCCc1ccc(Oc2cccc(F)n2)c(O)c1	0.25 µg/mL (≈ 1.01 µM)	64 µg/mL (≈ 259 µM)	> 32 µg/mL	4 µg/mL (≈ 16.2 µM)			
CCc1ccc(Oc2cccc(F)n2)c(O)c1	0.25 µg/mL (≈ 1.07 µM)	> 64 µg/mL	> 32 µg/mL	4 µg/mL (≈ 17.1 µM)	590 nM		
CCc1cc(O)c(Oc2ccc(C(=O)O)cc2F)cc1F	8 µg/mL (≈ 27.2 µM)	> 32 µg/mL	> 32 µg/mL	> 32 µg/mL		180 nM	> 32 µg/mL
COCc1ccc(Oc2cccc(F)n2)c(O)c1	4 µg/mL (≈ 16 µM)	> 32 µg/mL	> 32 µg/mL	16 µg/mL (≈ 64.2 µM)	14000 nM		
Oc1cc(Cl)ccc1Oc1ccc(Cl)cc1Cl [TRICLOSAN]	0.031 µg/mL (≈ 0.107 µM)	8 µg/mL (≈ 27.6 µM)	2 µg/mL (≈ 6.91 µM)	0.125 µg/mL (≈ 0.432 µM)			2 µg/mL (≈ 6.91 µM)
Cc1ccc(Oc2cccc(F)n2)c(O)c1	4 µg/mL (≈ 18.2 µM)	> 32 µg/mL	> 32 µg/mL	16 µg/mL (≈ 73 µM)	3500 nM		
CCc1ccc(Oc2ccc(S(N)(=O)=O)cc2F)c(O)c1	0.25 µg/mL (≈ 0.803 µM)	> 32 µg/mL	> 32 µg/mL	1 µg/mL (≈ 3.21 µM)	860 nM		
Cc1ccc(-c2ccc(Oc3cccc(F)n3)c(O)c2)cc1	8 µg/mL (≈ 27.1 µM)	16 µg/mL (≈ 54.2 µM)	> 32 µg/mL	8 µg/mL (≈ 27.1 µM)	6500 nM		
CC(C)Cc1ccc(Oc2cccc(F)n2)c(O)c1	1 µg/mL (≈ 3.83 µM)	> 32 µg/mL	> 32 µg/mL	4 µg/mL (≈ 15.3 µM)	570 nM		
CCc1cc(O)c(Oc2ccc(C(=O)N3CCNC(=O)C3)cc2F)cc1F	0.25 µg/mL (≈ 0.664 µM)	> 32 µg/mL	> 32 µg/mL	4 µg/mL (≈ 10.6 µM)			> 32 µg/mL
CCc1cc(O)c(Oc2cccnc2F)cc1F	0.062 µg/mL (≈ 0.247 µM)	> 32 µg/mL	> 32 µg/mL	0.25 µg/mL (≈ 0.995 µM)		13 nM	
CCCNS(=O)(=O)c1ccc(Oc2ccc(CC)cc2O)c(F)c1	0.062 µg/mL (≈ 0.175 µM)	16 µg/mL (≈ 45.3 µM)	> 32 µg/mL	4 µg/mL (≈ 11.3 µM)	240 nM		
CCc1ccc(Oc2ccccc2NC)c(O)c1	4 µg/mL (≈ 16.4 µM)	> 32 µg/mL	> 32 µg/mL	> 32 µg/mL	112000 nM		
CCc1ccc(Oc2ccc(C(C)=O)cc2F)c(O)c1	0.062 µg/mL (≈ 0.226 µM)	16 µg/mL (≈ 58.3 µM)	16 µg/mL (≈ 58.3 µM)	1 µg/mL (≈ 3.65 µM)	110 nM		
Oc1cc(CCCn2cncn2)ccc1Oc1cccc(F)n1	4 µg/mL (≈ 12.7 µM)	> 32 µg/mL	> 32 µg/mL	> 32 µg/mL	6900 nM		
CCc1cc(O)c(Oc2ccc(C#N)cc2F)cc1F	0.062 µg/mL (≈ 0.225 µM)	8 µg/mL (≈ 29.1 µM)	32 µg/mL (≈ 116 µM)	1 µg/mL (≈ 3.63 µM)		31 nM	16 µg/mL (≈ 58.1 µM)
CCc1ccc(Oc2ccc(S(=O)(=O)NCCc3ccccn3)cc2F)c(O)c1	0.25 µg/mL (≈ 0.6 µM)	> 32 µg/mL	> 32 µg/mL	16 µg/mL (≈ 38.4 µM)	150 nM		
CCCc1ccc(Oc2cccc(NC(C)=O)c2)c(O)c1	16 µg/mL (≈ 56.1 µM)	> 32 µg/mL	> 32 µg/mL	> 32 µg/mL	44000 nM		
CCc1cc(O)c(Oc2ccccc2)cc1F	0.062 µg/mL (≈ 0.267 µM)	16 µg/mL (≈ 68.9 µM)	32 µg/mL (≈ 138 µM)	1 µg/mL (≈ 4.31 µM)		37 nM	16 µg/mL (≈ 68.9 µM)
CCc1cc(O)c(Oc2ccccc2F)cc1F	0.031 µg/mL (≈ 0.124 µM)	32 µg/mL (≈ 128 µM)	32 µg/mL (≈ 128 µM)	0.25 µg/mL (≈ 0.999 µM)		8 nM	16 µg/mL (≈ 63.9 µM)
CCc1ccc(Oc2ccc(S(=O)(=O)NCCO)cc2F)c(O)c1	0.25 µg/mL (≈ 0.703 µM)	> 32 µg/mL	> 32 µg/mL	16 µg/mL (≈ 45 µM)	1200 nM		
